Assays:
[1] = Stability of the compound in rat plasma assessed as drug recovery; type: ADME, cell-free
[2] = Stability of the compound in water-methanol mixture (1:1) assessed as drug recovery; type: physicochemical; conditions: buffer
[3] = AUC(0 to 24 hrs) in Sprague-Dawley rat plasma at 9.6 mg/kg, po administered as OPMS liquid formulation measured for 24 hrs by UPLC-MS/MS analysis; type: ADME, organism-based; parameters: route oral, time 24 hrs, dose 9.6 mg/kg
[4] = Dose normalized AUC(0 to 24 hrs) in Sprague-Dawley rat plasma at 5.73 mg/kg, po administered as LKT formulation measured for 24 hrs by UPLC-MS/MS analysis; type: ADME, organism-based; conditions: in vivo
[5] = Dose normalized AUC in rat plasma at 20 mg/kg, po administered as LKT formulation; type: ADME, organism-based; conditions: in vivo
[6] = Cmax in Sprague-Dawley rat plasma at 9.6 mg/kg, po administered as OPMS liquid formulation measured for 24 hrs by UPLC-MS/MS analysis; type: ADME, organism-based; parameters: route oral, dose 9.6 mg/kg, time 24 hrs
In short: (§1)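 Jugular-cannulated male SD rats (225 ± 25 g, n = 4) were fasted 12–16 h and given one oral gavage of LKT (366 mg/kg) or OPMS liquid (0.8 mL/kg) in water at 4 mL/kg, with dosing normalized to MTG human equivalent dose. Plasma was sampled from predose to 24 h and measured by UPLC–MS/MS (LLOQ 1 ng/mL). Cmax and Tmax were read from the observed data; Cmax/dose was also reported. Mean ± SEM.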

[7] = Tmax in Sprague-Dawley rat plasma at 5.73 mg/kg, po administered as LKT formulation measured for 24 hrs by UPLC-MS/MS analysis; type: ADME, organism-based; in short: as §1
[8] = Dose normalized AUC(0 to 24 hrs) in Sprague-Dawley rat plasma at 9.6 mg/kg, po administered as OPMS liquid formulation measured for 24 hrs by UPLC-MS/MS analysis; type: ADME, organism-based; conditions: in vivo
[9] = rat, in vivo, po, 5.73 mg/kg, 24 h
[10] = Dose normalized Cmax in Sprague-Dawley rat plasma at 5.73 mg/kg, po administered as LKT formulation measured for 24 hrs by UPLC-MS/MS analysis; type: ADME, organism-based; conditions: in vivo; in short: as §1
[11] = Dose normalized Cmax in Sprague-Dawley rat plasma at 9.6 mg/kg, po administered as OPMS liquid formulation measured for 24 hrs by UPLC-MS/MS analysis; type: ADME, organism-based; conditions: in vivo; in short: as §1
[12] = AUC(0 to 24 hrs) in Sprague-Dawley rat plasma at 5.73 mg/kg, po administered as LKT formulation measured for 24 hrs by UPLC-MS/MS analysis; type: ADME, organism-based; parameters: route oral, time 24 hrs, dose 5.73 mg/kg
[13] = rat, in vivo, po, 9.6 mg/kg, 24 h
Cytochrome P450 2D6 = Cytochrome P450 2D6 (Homo sapiens, UniProt P10635); assay: Inhibition of CYP2D6 in human liver microsomes assessed as inhibition of dextromethorphan O-demethylation using dextromethorphan as substrate preincubated for 5 mins followed by NADPH addition by UPLC-MS/MS analysis; type: ADME
[14] = Cmax in Sprague-Dawley rat plasma at 5.73 mg/kg, po administered as LKT formulation measured for 24 hrs by UPLC-MS/MS analysis; type: ADME, organism-based; parameters: route oral, dose 5.73 mg/kg, time 24 hrs; in short: as §1
[15] = Tmax in Sprague-Dawley rat plasma at 9.6 mg/kg, po administered as OPMS liquid formulation measured for 24 hrs by UPLC-MS/MS analysis; type: ADME, organism-based; in short: as §1
[16] = Dose normalized Cmax in rat plasma at 20 mg/kg, po administered as LKT formulation; type: ADME, organism-based; conditions: in vivo
[17] = Tmax in Sprague-Dawley rat plasma at 2.03 mg/kg, po administered as LKT formulation measured for 24 hrs by UPLC-MS/MS analysis; type: ADME, organism-based; in short: as §1
[18] = Dose normalized AUC(0 to 24 hrs) in Sprague-Dawley rat plasma at 2.03 mg/kg, po administered as LKT formulation measured for 24 hrs by UPLC-MS/MS analysis; type: ADME, organism-based; conditions: in vivo
[19] = AUC(0 to 24 hrs) in Sprague-Dawley rat plasma at 2.24 mg/kg, po administered as OPMS liquid formulation measured for 24 hrs by UPLC-MS/MS analysis; type: ADME, organism-based; parameters: route oral, time 24 hrs, dose 2.24 mg/kg
[20] = Tmax in Sprague-Dawley rat plasma at 2.24 mg/kg, po administered as OPMS liquid formulation measured for 24 hrs by UPLC-MS/MS analysis; type: ADME, organism-based; in short: as §1
[21] = Dose normalized Cmax in Sprague-Dawley rat plasma at 2.24 mg/kg, po administered as OPMS liquid formulation measured for 24 hrs by UPLC-MS/MS analysis; type: ADME, organism-based; conditions: in vivo; in short: as §1
[22] = AUC(0 to 24 hrs) in Sprague-Dawley rat plasma at 2.03 mg/kg, po administered as LKT formulation measured for 24 hrs by UPLC-MS/MS analysis; type: ADME, organism-based; parameters: route oral, time 24 hrs, dose 2.03 mg/kg
[23] = Cmax in Sprague-Dawley rat plasma at 2.03 mg/kg, po administered as LKT formulation measured for 24 hrs by UPLC-MS/MS analysis; type: ADME, organism-based; parameters: route oral, dose 2.03 mg/kg, time 24 hrs; in short: as §1
[24] = Cmax in Sprague-Dawley rat plasma at 2.24 mg/kg, po administered as OPMS liquid formulation measured for 24 hrs by UPLC-MS/MS analysis; type: ADME, organism-based; parameters: route oral, dose 2.24 mg/kg, time 24 hrs; in short: as §1
[25] = Dose normalized Cmax in Sprague-Dawley rat plasma at 2.03 mg/kg, po administered as LKT formulation measured for 24 hrs by UPLC-MS/MS analysis; type: ADME, organism-based; conditions: in vivo; in short: as §1
[26] = Dose normalized AUC(0 to 24 hrs) in Sprague-Dawley rat plasma at 2.24 mg/kg, po administered as OPMS liquid formulation measured for 24 hrs by UPLC-MS/MS analysis; type: ADME, organism-based; conditions: in vivo
[27] = Plasma concentration in Sprague-Dawley rat at 1.1 mg/kg, po administered as LKT formulation measured within 1 hrs by UPLC-MS/MS analysis; type: ADME, organism-based; in short: as §1
[28] = Cmax in Sprague-Dawley rat plasma at 1.77 mg/kg, po administered as OPMS liquid formulation measured for 24 hrs by UPLC-MS/MS analysis; type: ADME, organism-based; parameters: route oral, time 24 hrs, dose 1.77 mg/kg; in short: as §1
[29] = Tmax in Sprague-Dawley rat plasma at 1.1 mg/kg, po administered as LKT formulation measured for 24 hrs by UPLC-MS/MS analysis; type: ADME, organism-based; in short: as §1
[30] = Tmax in Sprague-Dawley rat plasma at 1.77 mg/kg, po administered as OPMS liquid formulation measured for 24 hrs by UPLC-MS/MS analysis; type: ADME, organism-based; in short: as §1
[31] = Plasma concentration in Sprague-Dawley rat at 1.77 mg/kg, po administered as OPMS liquid formulation measured within 1 hrs by UPLC-MS/MS analysis; type: ADME, organism-based; in short: as §1
[32] = Cmax in Sprague-Dawley rat plasma at 1.1 mg/kg, po administered as LKT formulation measured for 24 hrs by UPLC-MS/MS analysis; type: ADME, organism-based; parameters: route oral, dose 1.1 mg/kg, time 24 hrs; in short: as §1
[33] = Drug uptake in Sprague-Dawley rat plasma at 1.23 mg/kg, po administered as OPMS liquid formulation measured within 1 hrs by UPLC-MS/MS analysis; type: ADME, organism-based; in short: as §1
[34] = Drug uptake in Sprague-Dawley rat plasma at 0.79 mg/kg, po administered as LKT formulation measured within 1 hrs by UPLC-MS/MS analysis; type: ADME, organism-based; in short: as §1
[35] = Cmax in Sprague-Dawley rat plasma at 1.23 mg/kg, po administered as OPMS liquid formulation measured for 24 hrs by UPLC-MS/MS analysis; type: ADME, organism-based; parameters: route oral, time 24 hrs, dose 1.23 mg/kg; in short: as §1
[36] = Tmax in Sprague-Dawley rat plasma at 0.79 mg/kg, po administered as LKT formulation measured for 24 hrs by UPLC-MS/MS analysis; type: ADME, organism-based; in short: as §1
[37] = Tmax in Sprague-Dawley rat plasma at 1.23 mg/kg, po administered as OPMS liquid formulation measured for 24 hrs by UPLC-MS/MS analysis; type: ADME, organism-based; in short: as §1
[38] = Cmax in Sprague-Dawley rat plasma at 0.79 mg/kg, po administered as LKT formulation measured for 24 hrs by UPLC-MS/MS analysis; type: ADME, organism-based; parameters: route oral, time 24 hrs, dose 0.79 mg/kg; in short: as §1
[39] = Cmax in Sprague-Dawley rat plasma at <0.1 mg/kg, po administered as LKT formulation measured for 24 hrs by UPLC-MS/MS analysis; type: ADME, organism-based; parameters: route oral, time 24 hrs, dose <0.1; in short: as §1
[40] = Tmax in Sprague-Dawley rat plasma at <0.1 mg/kg, po administered as LKT formulation measured for 24 hrs by UPLC-MS/MS analysis; type: ADME, organism-based; in short: as §1
[41] = AUC(0 to 24 hrs) in Sprague-Dawley rat plasma at <0.1 mg/kg, po administered as LKT formulation measured for 24 hrs by UPLC-MS/MS analysis; type: ADME, organism-based; parameters: route oral, time 24 hrs, dose <0.1
[42] = AUC(0 to 24 hrs) in Sprague-Dawley rat plasma at <0.1 mg/kg, po administered as OPMS liquid formulation measured for 24 hrs by UPLC-MS/MS analysis; type: ADME, organism-based; parameters: route oral, time 24 hrs, dose <0.1
[43] = Cmax in Sprague-Dawley rat plasma at <0.1 mg/kg, po administered as OPMS liquid formulation measured for 24 hrs by UPLC-MS/MS analysis; type: ADME, organism-based; parameters: route oral, time 24 hrs, dose <0.1; in short: as §1
[44] = Tmax in Sprague-Dawley rat plasma at <0.1 mg/kg, po administered as OPMS liquid formulation measured for 24 hrs by UPLC-MS/MS analysis; type: ADME, organism-based; in short: as §1

Chain of Cytochrome P450 2D6 (P10635 whole entry): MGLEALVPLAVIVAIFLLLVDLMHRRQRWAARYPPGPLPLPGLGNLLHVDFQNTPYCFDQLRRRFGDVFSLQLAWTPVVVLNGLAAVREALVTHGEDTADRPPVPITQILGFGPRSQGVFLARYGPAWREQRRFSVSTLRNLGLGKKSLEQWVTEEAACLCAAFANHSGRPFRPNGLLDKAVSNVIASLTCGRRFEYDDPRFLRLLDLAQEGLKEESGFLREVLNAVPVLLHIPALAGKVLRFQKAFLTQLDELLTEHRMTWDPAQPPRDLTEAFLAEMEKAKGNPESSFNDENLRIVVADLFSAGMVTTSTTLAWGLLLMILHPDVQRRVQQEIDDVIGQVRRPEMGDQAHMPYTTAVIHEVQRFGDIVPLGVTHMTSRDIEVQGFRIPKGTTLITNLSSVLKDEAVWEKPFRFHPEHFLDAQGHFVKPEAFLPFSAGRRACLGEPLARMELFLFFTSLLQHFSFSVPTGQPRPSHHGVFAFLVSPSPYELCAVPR

## COC(=O)C1=CO[C@@H](C)[C@H]2CN3CC[C@]4(C(=O)Nc5ccccc54)[C@@H]3C[C@H]12
[1]
  Drug recovery: > 90%
[2]
  Drug recovery: > 80%

## CC[C@@H]1CN2CCc3c([nH]c4cccc(OC)c34)[C@@H]2C[C@@H]1/C(=C\OC)C(=O)OC
[3]
  AUC(0-t) at 24 h: 1310 ng·h/mL
[1]
  Drug recovery: > 90%
[4]
  AUC/dose: 83.7 kg·ng·h/mL/mg
[5]
  AUC/dose: 213.1 kg·ng·h/mL/mg
[6]
  Cmax: 112 ng/mL
[7]
  Tmax: 1.3 h
[8]
  AUC/dose: 136.1 kg·ng·h/mL/mg
[9]
  Drug metabolism: 3.4%
[10]
  Cmax/dose: 11.1 kg·ng/mL/mg
[11]
  Cmax/dose: 11.7 kg·ng/mL/mg
[12]
  AUC(0-t) at 24 h: 480 ng·h/mL
[13]
  Drug metabolism: 3.1%
Cytochrome P450 2D6
  Ki: 1100 nM
[14]
  Cmax: 63.8 ng/mL
[15]
  Tmax: 3.1 h
[16]
  Cmax/dose: 46.5 ng/mL
[2]
  Drug recovery: > 80%

## CC[C@@H]1CN2CCc3c([nH]c4cccc(OC)c34)[C@H]2C[C@@H]1/C(=C\OC)C(=O)OC
[17]
  Tmax: 1.8 h
[1]
  Drug recovery: > 90%
[18]
  AUC/dose: 52.9 kg·ng·h/mL/mg
[19]
  AUC(0-t) at 24 h: 223 ng·h/mL
[20]
  Tmax: 3.2 h
[21]
  Cmax/dose: 10.8 kg·ng/mL/mg
[22]
  AUC(0-t) at 24 h: 107 ng·h/mL
[23]
  Cmax: 21.1 ng/mL
[24]
  Cmax: 23.8 ng/mL
[25]
  Cmax/dose: 10.4 kg·ng/mL/mg
[26]
  AUC/dose: 101.2 kg·ng·h/mL/mg
[2]
  Drug recovery: > 80%

## C=C[C@H]1CN2CCc3c([nH]c4cccc(OC)c34)[C@@H]2C[C@@H]1/C(=C\OC)C(=O)OC
[27]
  concentration at 1 h: < 1 ng/mL
[1]
  Drug recovery: > 90%
[28]
  Cmax: 2 ng/mL
[29]
  Tmax: 0.167 h
[30]
  Tmax: 5 min
[31]
  concentration at 1 h: < 1 ng/mL
[32]
  Cmax: 5.3 ng/mL
[2]
  Drug recovery: > 80%

## CC[C@@H]1CN2CC[C@@]3(C(=O)Nc4cccc(O)c43)[C@H]2C[C@@H]1/C(=C\OC)C(=O)OC
[1]
  Drug recovery: > 90%
[2]
  Drug recovery: > 80%

## CC[C@H]1CN2CCc3c([nH]c4cccc(OC)c34)[C@@H]2C[C@@H]1/C(=C\OC)C(=O)OC
[1]
  Drug recovery: > 90%
[33]
  concentration at 1 h: < 1 ng/mL
[34]
  concentration at 1 h: < 1 ng/mL
[35]
  Cmax: 2.9 ng/mL
[36]
  Tmax: 0.167 h
[37]
  Tmax: 5 min
[38]
  Cmax: 2.9 ng/mL
[2]
  Drug recovery: > 80%

## CC[C@@H]1CN2CC[C@@]3(O)C(=Nc4cccc(OC)c43)[C@@H]2C[C@@H]1/C(=C\OC)C(=O)OC
[1]
  Drug recovery: > 90%
[39]
  Cmax: 4.3 ng/mL
[40]
  Tmax: 0.9 h
[41]
  AUC(0-t) at 24 h: 17.4 ng·h/mL
[42]
  AUC(0-t) at 24 h: 41 ng·h/mL
[43]
  Cmax: 4 ng/mL
[2]
  Drug recovery: > 80%
[44]
  Tmax: 3.1 h

## CC[C@@H]1CN2CC[C@]3(C(=O)Nc4ccccc43)[C@@H]2C[C@@H]1/C(=C\OC)C(=O)OC [CORYNOXINE B]
[1]
  Drug recovery: > 90%
[2]
  Drug recovery: > 80%

## CC[C@@H]1CN2CC[C@@]3(C(=O)Nc4ccccc43)[C@@H]2C[C@@H]1/C(=C\OC)C(=O)OC [CORYNOXINE]
[1]
  Drug recovery: > 90%
[2]
  Drug recovery: > 80%

— ChEMBL document CHEMBL4834399, “Pharmacokinetics of Eleven Kratom Alkaloids Following an Oral Dose of Either Traditional or Commercial Kratom Products in Rats” (J Nat Prod, 2021)
